Paper PMC11253529 (iScience, 2024)
Read-outs that look alike come from different tables or passages of the source.

Columns and labels:
[1] = tested on: intracellular Ca^2+; test: Intracellular Ca2+ induction assay; type: cell-based, human; conditions: 2.5 μg/mL; Fluo-8 pre-treated HEK293T cells; fluorescence imaging; n = 3
Outline: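 HEK293T cells (2 × 10^4/well, poly-D-lysine plates) were cultured 24 h at 37°C, then loaded with 4 μM Fluo-8-AM in HBSS for 1 h at 37°C and switched to HBSS. After peptide addition, confocal high-content images were taken every second for 20 s. Cells above a fluorescence threshold set from pre-treatment cells were counted against untreated cells. The positive control was 5 μM ionomycin.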

[2] = tested on: A. flavus ATCC9170; conditions: MHII medium; previously determined values; ref Krämer et al.[35]; cited from earlier work
[3] = tested on: S. aureus (MRSA) ATCC33592; conditions: MHII medium; previously determined values; ref Krämer et al.[35]; cited from earlier work
[4] = tested on: E. coli ATCC35218; conditions: previously determined values, ref Krämer et al.[35], cited from earlier work
[5] = tested on: P. aeruginosa ATCC27853; conditions: MHII medium, previously determined values, ref Krämer et al.[35], cited from earlier work
[6] = tested on: M. smegmatis ATCC607; conditions: MHII medium; previously determined values; ref Krämer et al.[35]; cited from earlier work
[7] = tested on: C. albicans FH2173; conditions: MHII medium; previously determined values; ref Krämer et al.[35]; cited from earlier work
[8] = tested on: pea aphids; conditions: feeding assay; cited from earlier work

Substance	Induction of intracellular Ca^2+ levels [1]	MIC, A. flavus ATCC9170 [2] [µM]	MIC, S. aureus (MRSA) ATCC33592 [3] [µM]	MIC, E. coli ATCC35218, MHC medium (in brackets) [4]	MIC, E. coli ATCC35218, MHII medium [4]	MIC, P. aeruginosa ATCC27853 [5] [µM]	MIC, M. smegmatis ATCC607 [6] [µM]	MIC, C. albicans FH2173 [7] [µM]	Insecticidal activity in aphid feeding assays [8]	MIC, P. aeruginosa ATCC27853 ([5]; listed as checacin 1)
FLPAIYKQIQKKRK-Amidation [Checacin 1^12−25]	the only exceptions	>50	>50	>50 (>50) μM	>50 (>50) μM	>50	>50	>50		
FFGAIAKLAMKFLPAIYKQIQKKRK-Amidation [Checacin 1]		50	1.56	1.6 µM		12.5	25	6.25	insecticidal activity in aphid feeding assays, but only after 72 h	inhibited to various degrees
FFGAIAKLAMK [Checacin 1^1−11]	the only exceptions	>50	>50	>50 (>50) μM	>50 (>50) μM	>50	>50	>50		
FFGAIAKLAMKFLPAIYKQIQ [Checacin 1^1−21]		>50	12.5	>50 (>50) μM	>50 (>50) μM	>50	>50	>50		
